High-throughput results from PubChem.
Hep lipid drop = inhibitors of hepatocyte lipid droplet formation, primary screen, imaging, high-throughput imaging, BODIPY stain; AML12 mouse hepatocytes, oleate lipid droplets; inhibition, % at 6.5 µM; actives 0.4% (n = 240,000); AID 1656, 2009;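 active means lipid droplet intensity inhibited by at least 50%, with more than 500 cells counted; inconclusive means wells with under 300 cells, treated as cytotoxic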
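Material: mouse AML12 hepatocyte cell line, fixed after treatment; Timing: compound with oleate, overnight; Technique: high-content imaging of BODIPY-stained droplets and DAPI nuclei; Probe or stimulus: oleate, 100 µM final; Dosing: compound at 6.5 µM only.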
SR-BI HDL uptake = inhibitors of SR-BI mediated HDL lipid uptake, primary screen, ldlA[mSR-BI] cells, fluorescence, single point. actives 0.96% (n = 320,000). Scavenger receptor class B member 1 (Mus musculus), Q61009. ldlA[mSR-BI] CHO cells, DiI-HDL uptake fluorescence, 3 h. inhibition, % at 12.5 µM. AID 488896, 2010;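 active means mean replicate inhibition of at least 70% and a set share of replicates each scoring 70 or more; inconclusive means meets just one of the two criteria; inactive means fails both criteria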
Target sequence (Q61009 whole entry, looked up): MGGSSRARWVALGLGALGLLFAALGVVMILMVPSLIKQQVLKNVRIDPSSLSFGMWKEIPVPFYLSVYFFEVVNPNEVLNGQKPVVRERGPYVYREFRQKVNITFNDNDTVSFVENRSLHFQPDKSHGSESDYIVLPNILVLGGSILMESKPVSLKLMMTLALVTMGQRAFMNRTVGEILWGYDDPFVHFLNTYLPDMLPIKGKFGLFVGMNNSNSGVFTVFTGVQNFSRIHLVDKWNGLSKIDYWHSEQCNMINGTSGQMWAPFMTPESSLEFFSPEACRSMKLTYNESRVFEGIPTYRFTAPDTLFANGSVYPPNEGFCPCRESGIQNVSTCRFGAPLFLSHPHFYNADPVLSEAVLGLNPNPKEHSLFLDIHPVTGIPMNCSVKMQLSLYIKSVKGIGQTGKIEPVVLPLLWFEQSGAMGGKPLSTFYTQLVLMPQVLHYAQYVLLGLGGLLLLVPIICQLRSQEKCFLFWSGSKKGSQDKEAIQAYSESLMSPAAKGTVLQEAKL
SR-BI DiI-HDL act = activators of SR-BI mediated DiI-HDL uptake, primary screen, ldlA[mSR-BI] CHO cells, DiI fluorescence; 3 h; 100 = double the neutral-control signal; activation, % at 12.5 µM; actives 0.096% (n = 320,000);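 active means mean replicate activation of at least 60% and every replicate at or above 60%; inconclusive means mean or all-replicate condition met, but not both; inactive means mean below 60% and not all replicates reaching 60%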
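System: LDL receptor-deficient CHO ldlA cells overexpressing murine SR-BI | Timing: 3 h uptake period with compound, 37 °C | Medium: HEPES-buffered (25 mM, pH 7.4) F12 plus 0.5% BSA | Dosing: Single-point compound dose | Signal: Bottom-read fluorescence, 550/595 nm | Read-out: Retained DiI signal reflecting DiI-HDL uptake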
SMARCA2 act = SMARCA2 (BRM) function activators, primary screen, cell-based, luminescence, high throughput; MG213 cells, MMTV-luciferase reporter, dexamethasone, overnight; activation, % at 9.1 µM; actives 1% (n = 370,000); AID 652017, 2013; in the data active means activation above about 7.8%
CR mimetic SO = reduction of superoxide in aged yeast, primary screen, HTS; actives 0.18% (n = 330,000); S. cerevisiae aged cells, superoxide DHE fluorescence; hits give low values; superoxide response (% of plate mean), % at 10 µM;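 active means superoxide response under a set limit, about three screen SD below normal, cut at about 65% in these data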;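 further: yeast aged for seven days with compound at 30 °C before DHE staining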
AHR act = AHR activators, primary screen, cell-based, luminescence, luciferase reporter, human | Aryl hydrocarbon receptor (Homo sapiens), P35869 | AHR-responsive luciferase reporter cells | activation, % at 5 µM | actives 2.5% (n = 320,000); in the data active means activation above about 47%
Superoxide pick = superoxide lowering in aged yeast cells, confirmation, cherry picked compounds. shares compounds with CR mimetic SO. S. cerevisiae aging, superoxide DHE fluorescence; hits give low values. superoxide response (% of plate), % at 10 µM. actives 1% (n = 850);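 active means superoxide signal below 65% of the plate average of sample wells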;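 further: cells aged with compound for 7 days at 30 degrees C before staining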
DHE counter = DHE quenching or ROS scavenging interference in aged yeast, artefact control for yeast caloric restriction mimetic project, S. cerevisiae BY4741, flow cytometry. fluorescence response, % at 10 µM. shares compounds with CR mimetic SO. 850 tested, under 10 active. DHE fluorescence; hits give low values;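 active means fluorescence response below 15%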;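 further: lower means stronger quenching of DHE signal or ROS scavenging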
AHR act cf = AHR activators, confirmation, cell-based, luminescence, luciferase reporter, human | shares compounds with AHR act | human cells, AHR-responsive luciferase reporter | activation, % at 9 µM | actives 87% (n = 2,300); in the data active means activation above about 49%;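 further: HepG2 hepatoma cells carrying a DRE-driven firefly luciferase reporter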
PXR act counter = human PXR activators, counter-screen for AHR activator project, cell-based, luciferase luminescence | actives 88% (n = 2,300) | cell-based PXR reporter | activation, % at 11.6 µM | shares compounds with AHR act; in the data active means activation above about 11%;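 further: human hepatoma DPX-2 cells expressing full-length human PXR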
Numbers stand for hits; . = inactive; ? = inconclusive; / = not tested or not shown. Compounds with a hit are over-represented: about 4.3% of the library has one in this group of screens.

SMILES | Hep lipid drop | SR-BI HDL uptake | SR-BI DiI-HDL act | SMARCA2 act | CR mimetic SO | AHR act | Superoxide pick | DHE counter | others
COc1ccc2c3c(cccc13)N(C)N=C2C | / | . | . | . | 59.0 | . | . | .
COC(=O)CC#C[C@H](C)[C@@H](NS(C)(=O)=O)C(C)(C)COCc1ccccc1 | / | / | / | . | / | / | / | /
CC(C)N1CCCCC(NC(=O)c2ccc(Br)cc2)C1=O (configuration not stated) | / | / | / | . | / | / | / | /
CCCCCCC12C(=Cc3cc(C)ccc31)c1ccccc1C(CC(=O)NCc1ccccc1)N2C(=O)OC (configuration not stated) | / | / | / | . | / | / | / | /
COC(=O)C1=C(C)N(Cc2ccc(Cl)cc2)C(=S)NC1c1ccc(Cl)cc1 (configuration not stated) | / | / | / | . | / | / | / | /
Nc1c(-c2ccccc2)cnn1-c1ccccc1 | . | . | . | . | . | . | / | /
COc1ccc(C(=O)c2sc(Nc3ccccc3)nc2N)cc1OC | . | . | . | . | . | . | / | /
CC12CCCC[C@@H]1CCC1C2CCC2(C)C1CC[C@@]2(O)CNCCO (some centres not stated) | . | . | . | . | . | . | . | .
COc1ccc(S(=O)(=O)N2CC=C(C(=O)NC3CCCC3)CC2)cc1 | . | . | . | . | 63.4 | . | . | .
CC(CCN1CCC(C(O)(c2ccccc2)c2ccccc2)CC1)Oc1ccc(C#N)c(F)c1 (configuration not stated) | / | / | / | . | / | / | / | /
O=C(c1ccccc1Oc1ccccc1)N1CCC(Oc2cccnc2)CC1 | / | / | / | . | / | / | / | /
N#Cc1c(F)cccc1NCc1cccnc1 | / | . | . | . | 55.7 | . | . | .
Cc1c(Cc2ccccc2)c(NCCN(C)C)n2c(nc3ccccc32)c1C#N | . | . | . | . | 59 | . | . | .
CCOc1ccc(NC(=O)CN2CCN(CC(=O)Nc3ccc(OC)cc3OC)CC2)cc1 | . | . | . | . | 62 | . | . | .
Cc1ncc([N+](=O)[O-])n1CC(=O)Nc1ccc(F)c(F)c1 | . | . | . | . | 53 | . | . | .
CN(C(=O)CSc1nc(O)cc(=O)n1-c1ccccc1F)c1ccccc1 | . | . | . | . | 50 | . | . | .
NCCCC(C(=O)O)N(C(=O)OCc1ccccc1)C(=O)OCc1ccccc1 (configuration not stated) | / | / | / | . | / | / | / | /
Cc1ccccc1NC(=O)c1nc(S(C)(=O)=O)ncc1Cl | . | . | . | . | . | . | . | .
Cc1cc(NS(=O)(=O)c2ccccc2)c(C)c(Cl)c1O | / | . | . | . | . | . | . | .
CCN1CCN(c2cc(C)c3cc(NC(=S)N4CCOCC4)ccc3n2)CC1 | . | / | / | . | . | . | / | /
O=C(CNCC(=O)Nc1ccc(F)c(F)c1F)Nc1ccc(F)c(F)c1F | . | . | . | . | 65.5 | . | . | .
CSc1ncc(Cl)c(C(=O)Nc2cccc(C)c2)n1 | . | . | . | . | . | 61.9 | . | .
Cn1cc(CCOCc2ccccc2)c2ccccc21 | / | / | / | . | / | / | / | /
O=S1(=O)CC2c3ccccc3CCN2CN1CCc1ccccc1 (configuration not stated) | / | / | / | . | / | / | / | /
N#CC1=C(N)SC(N)=C(C#N)C1Cc1ccccc1 | / | . | . | . | . | . | / | /
SMILES | Hep lipid drop | SR-BI HDL uptake | SR-BI DiI-HDL act | SMARCA2 act | CR mimetic SO | AHR act | Superoxide pick | DHE counter | others
Cc1ccccc1C(=O)N/N=C/c1cccc2ccccc12 | . | . | . | . | . | . | / | /
CCc1c(C)nc2cc(-c3ccc(Cl)cc3)[nH]n2c1=O | / | . | . | . | . | 112.8 | . | . | AHR act cf=95.1;PXR act counter=22.0
c1ccc2c(c1)CCN(c1ncnc3c1[nH]c1ccccc13)C2 | . | . | . | . | . | . | / | /
CCn1c(SCC(=O)Nc2ccc(OC)c(OC)c2)nnc1-c1cccs1 | / | . | . | . | . | . | . | .
Cc1ccc(-c2cc(-c3nnc(SCC(=O)N4c5ccccc5Sc5ccc(Cl)cc54)n3N)[nH]n2)cc1 | / | / | / | . | / | / | / | /
Cc1ccc(/C(=N\O)c2oc3c(C)c4oc(=O)cc(C)c4cc3c2C)cc1 | . | . | . | . | . | . | / | /
CCOc1ccccc1C(=O)N1c2ccccc2Sc2ccccc21 | / | . | . | . | 57.2 | . | . | .
CCOc1ccccc1C(=O)N1CCN(c2cccc(Cl)c2)CC1 | ? | . | . | . | . | . | . | .
CCOC(=O)[C@]12CCCC=C1N(Cc1ccc(OC)cc1)C(=O)[C@@H]2CC(=O)NCC12CC3CC(CC(C3)C1)C2 | / | / | / | . | / | / | / | /
CSc1ncc(Cl)c(C(=O)Nc2ccccc2Br)n1 | . | / | / | . | . | . | . | .
C=CCN1C(=O)c2n[nH]c(COC)c2C1c1ccc(F)cc1 (configuration not stated) | / | / | / | . | / | / | / | /
CC(=O)N1CCc2cc(S(=O)(=O)NC3CCN(C(=O)C(C)(C)C)CC3)ccc21 | / | / | / | . | / | / | / | /
COc1ccccc1C(=O)NC1CCCCN(Cc2cccc(C(F)(F)F)c2)C1=O (configuration not stated) | / | / | / | . | / | / | / | /
CC1(C)CC(NCc2cccc([N+](=O)[O-])c2)CC(C)(C)N1 | . | . | . | . | 62 | . | . | .
S=c1[nH]nc(-c2n[nH]c3c2CCC3)n1N=Cc1c[nH]c2ccccc12 | / | / | / | . | / | / | / | /
COc1ccc2c(C)cc(SCC(=O)c3ccc4c(c3)OCO4)nc2c1 | / | . | . | . | 64 | 65 | . | .
COCCCNC(=O)C[C@H]1C[C@@]2(C(=O)OC)C(=C[C@H](C(C)C)O[C@@H]2C2CC2)N(Cc2cccc3ccccc23)C1=O | / | / | / | . | / | / | / | /
COc1cc(SC)ccc1C(=O)N1CCN(c2ccccc2F)CC1 | . | . | . | . | . | . | . | .
COCCSc1nnc(-c2cccnc2)n1Cc1ccccc1 | / | / | / | . | / | / | / | /
Cc1ccc(C2=NOC(C)(c3sc(-c4ccc(Cl)cc4)nc3C)C2)cc1 (configuration not stated) | / | . | . | . | . | . | / | /
